Source: ChEMBL document CHEMBL5523707, “Novel Inhibitory Site Revealed by XAP044 Mode of Action on the Metabotropic Glutamate 7 Receptor Venus Flytrap Domain” (J Med Chem, 2024)
Values belong to the compound of their own block, whether it stands above or below them. Active and inactive are the calls of the source. The calls are words filed in the database; no cut-off is given here.

How the values were obtained:
[1] = species on record: Rattus norvegicus; assay: Ratio of pEC50 for antagonist activity against LSP4-202 induced rat mGlu7 S229A mutant assessed as decrease in LSP4-202 potency by measuring LSP4-202 pEC50 at 30 uM to pEC50 for LSP4-202-induced rat mGlu7 S229A mutant
[2] = species on record: Rattus norvegicus; assay: Ratio of pEC50 for antagonist activity against LSP4-202-induced rat mGlu7 K233S mutant assessed as decrease in LSP4-202 potency to pEC50 for LSP4-202-induced rat mGlu7 K233S mutant; settings: filed as antagonist
[3] = Antagonist activity against LSP4-202-induced rat mGlu7 S229A mutant assessed as decrease in LSP4-202 potency by measuring LSP4-202 pEC50
[4] = species on record: Rattus norvegicus; assay: Ratio of pEC50 for antagonist activity against LSP4-202 induced wild type rat mGlu7 assessed as decrease in LSP4-202 potency by measuring LSP4-202 pEC50 at 1 uM to pEC50 for LSP4-202-induced wild type rat mGlu7
[5] = species on record: Rattus norvegicus; assay: Ratio of pEC50 for antagonist activity against LSP4-202-induced wild type rat mGlu7 assessed as decrease in LSP4-202 potency to pEC50 for LSP4-202-induced wild type rat mGlu7; settings: filed as antagonist
[6] = Antagonist activity against LSP4-202-induced rat mGlu7 […] mutant assessed as decrease in LSP4-202 potency by measuring LSP4-202 pEC50 at 100 uM
[7] = species on record: Rattus norvegicus; assay: Ratio of pEC50 for antagonist activity against LSP4-202 induced wild type rat mGlu7 assessed as decrease in LSP4-202 potency by measuring LSP4-202 pEC50 at 3 uM to pEC50 for LSP4-202-induced wild type rat mGlu7
[8] = species on record: Rattus norvegicus; assay: Ratio of pEC50 for antagonist activity against LSP4-202 induced wild type rat mGlu7 assessed as decrease in LSP4-202 potency by measuring LSP4-202 pEC50 at 10 uM to pEC50 for LSP4-202-induced wild type rat mGlu7
[9] = Antagonist activity against LSP4-202-induced rat mGlu7 S237A mutant assessed as decrease in LSP4-202 potency by measuring LSP4-202 pEC50
[10] = target: Metabotropic glutamate receptor 7 (Rattus norvegicus) (UniProt P35400); assay: Non-competitive antagonist activity against rat mGlu7 receptor assessed as decrease in L-AP4 effect at 1 to 100 uM; settings: filed as antagonist, dose 1-100 µM
[11] = species on record: Rattus norvegicus; assay: Ratio of pEC50 for antagonist activity against LSP4-202-induced rat mGlu7 K233A mutant assessed as decrease in LSP4-202 potency to pEC50 for LSP4-202-induced rat mGlu7 K233A mutant; settings: filed as antagonist
[12] = species on record: Rattus norvegicus; assay: Ratio of pEC50 for antagonist activity against LSP4-202-induced rat mGlu7 S229A mutant assessed as decrease in LSP4-202 potency to pEC50 for LSP4-202-induced rat mGlu7 S229A mutant; settings: filed as antagonist
[13] = species on record: Rattus norvegicus; assay: Ratio of pEC50 for antagonist activity against LSP4-202 induced rat mGlu7 S229A mutant assessed as decrease in LSP4-202 potency by measuring LSP4-202 pEC50 at 100 uM to pEC50 for LSP4-202-induced rat mGlu7 S229A mutant
[14] = species on record: Rattus norvegicus; assay: Ratio of pEC50 for antagonist activity against LSP4-202-induced rat mGlu7 S237A mutant assessed as decrease in LSP4-202 potency to pEC50 for LSP4-202-induced rat mGlu7 S237A mutant; settings: filed as antagonist
[15] = species on record: Rattus norvegicus; assay: Ratio of pEC50 for antagonist activity against LSP4-202 induced wild type rat mGlu7 assessed as decrease in LSP4-202 potency by measuring LSP4-202 pEC50 at 30 uM to pEC50 for LSP4-202-induced wild type rat mGlu7
[16] = species on record: Rattus norvegicus; assay: Ratio of pEC50 for antagonist activity against LSP4-202-induced rat mGlu7 activation transfected in HEK293 cells co-transfected with chimeric Gqi9 assessed as decrease in LSP4-202 potency to pEC50 for LSP4-202-induced rat mGlu7 activation transfected in HEK293 cells co-transfected with chimeric Gqi9; format: cell-based
Procedure, shortened: (§1)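 IP-One HTRF IP1 read-out in HEK293 transiently expressing rat mGlu7 plus chimeric Gqα9, 24 h after electroporation. LSP4-2022 concentration-response was tested with derivatives at 30 or 100 µM. Gives pEC50, pEC50/pEC50 control ratio, and max as % of LSP4-2022 maximal effect over basal. Triplicates, n independent experiments; paired t-test.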

[17] = Antagonist activity against LSP4-202-induced rat mGlu7 K233D mutant assessed as decrease in LSP4-202 potency by measuring LSP4-202 pEC50
[18] = Antagonist activity against LSP4-202-induced rat mGlu7 […] mutant assessed as decrease in LSP4-202 potency by measuring LSP4-202 pEC50 at 10 uM
[19] = target: T1, Metabotropic glutamate receptor 7 (Rattus norvegicus, UniProt P35400); assay: Antagonist activity against rat mGlu7 activation transfected in HEK293 cells co-transfected with chimeric Gqi9 incubated for 24 hrs in presence of LSP4-2022 by IP-one HTRF assay; format: functional, cell-based; settings: read-out: IC50
Procedure, shortened: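 Inhibition curves were run with increasing inhibitor concentrations against IP1 production by 30 µM LSP4-2022. Rat mGlu7 was co-expressed with Gqα9 in HEK293 and assayed 24 h post-transfection with IP-One HTRF. IC50/pIC50 are means ± sem of independent experiments in triplicates. pIC50 compared to reference by unpaired t-test.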

[20] = Antagonist activity against LSP4-202-induced rat mGlu7 […] mutant assessed as decrease in LSP4-202 potency by measuring LSP4-202 pEC50 at 30 uM
[21] = Antagonist activity against LSP4-202-induced rat mGlu7 K233A mutant assessed as decrease in LSP4-202 potency by measuring LSP4-202 pEC50
[22] = target: T1, Metabotropic glutamate receptor 7; assay: Inhibition of [3H] -LY341495 binding to rat mGlu7 expressed in CHO cell membrane incubated for 30 mins in presence of LY341495 by liquid scintillation analysis; format: cell membranes
[23] = Antagonist activity at LSP4-202-induced rat mGlu7 K233S mutant assessed as decrease in LSP4-202 potency by measuring LSP4-202 pEC50
[24] = species on record: Rattus norvegicus; assay: Ratio of pEC50 for antagonist activity at LSP4-202-induced rat mGlu7 K233D mutant assessed as decrease in LSP4-202 potency to pEC50 for LSP4-202-induced rat mGlu7 K233D mutant; settings: filed as antagonist
[25] = target: Metabotropic glutamate receptor 7 (Rattus norvegicus) (UniProt P35400); assay: Antagonist activity against LSP4-202-induced rat mGlu7 activation transfected in HEK293 cells co-transfected with chimeric Gqi9 assessed as decrease in LSP4-202 potency by measuring LSP4-202 maximum efficacy at 30 to 100 uM incubated for 24 hrs by IP-one HTRF assay relative to control; format: functional, cell-based; settings: filed as antagonist, dose 30-100 µM; procedure, shortened: as §1
[26] = species on record: Rattus norvegicus; assay: Ratio of pEC50 for antagonist activity against LSP4-202 induced rat mGlu7 S229A mutant assessed as decrease in LSP4-202 potency by measuring LSP4-202 pEC50 at 10 uM to pEC50 for LSP4-202-induced rat mGlu7 S229A mutant
[27] = target: T1, Metabotropic glutamate receptor 7; assay: Inhibition of [3H] -LY341495 binding to rat mGlu7 expressed in CHO cell membrane incubated for 30 mins by liquid scintillation analysis
[28] = target: Metabotropic glutamate receptor 7 (Rattus norvegicus, UniProt P35400, K60A/S160A); assay: Agonist activity at rat mGlu7 K60A/S160A mutant
[29] = Agonist activity at rat mGlu4 loop beta-10-alpha7 region
[30] = Agonist activity at rat mGlu7 loop beta10-alpha7 region
[31] = target: Metabotropic glutamate receptor 7 (Rattus norvegicus, UniProt P35400, S160A); assay: Agonist activity at rat mGlu7 S160A mutant
[32] = target: Metabotropic glutamate receptor 4 (Rattus norvegicus, UniProt P31423, S160D); assay: Agonist activity against rat mGlu4 S160D mutant
[33] = Agonist activity at rat mGlu7 K233D mutant
[34] = Agonist activity at rat mGlu7 S237A mutant
[35] = Agonist activity at rat mGlu4 R258Q/D262/R263 mutant
[36] = Agonist activity at rat mGlu7 Q258R/D262/R263 mutant
[37] = Agonist activity at rat mGlu7 K233A mutant
[38] = target: Metabotropic glutamate receptor 4 (Rattus norvegicus, UniProt P31423, S160A); assay: Agonist activity against rat mGlu4 S160A mutant
[39] = target: T1, Metabotropic glutamate receptor 7; assay: Agonist activity at wild type rat mGlu7; format: functional
Procedure, shortened: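 HEK293 cells were transiently transfected by electroporation with rat mGlu7 plasmid plus chimeric Gqα9 to couple to phospholipase C. They were grown in DMEM with 10% FBS on polyornithine-coated wells at 150 000 cells/well.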

[40] = target: Metabotropic glutamate receptor 7 (Rattus norvegicus, UniProt P35400, N74A); assay: Agonist activity at rat mGlu7 N74A mutant
[41] = target: Metabotropic glutamate receptor 7 (Rattus norvegicus, UniProt P35400, N74K); assay: Agonist activity at rat mGlu7 N74K mutant
[42] = target: Metabotropic glutamate receptor 4 (Rattus norvegicus, UniProt P31423); assay: Agonist activity against wild type rat mGlu4; format: functional
[43] = target: Metabotropic glutamate receptor 7 (Rattus norvegicus, UniProt P35400, K60A); assay: Agonist activity at rat mGlu7 K60A mutant
[44] = target: T1, Metabotropic glutamate receptor 7; assay: Antagonist activity against LSP4-202-induced rat mGlu7 activation transfected in HEK293 cells co-transfected with chimeric Gqi9 assessed as decrease in LSP4-202 potency by measuring LSP4-202 pEC50 incubated for 24 hrs by IP-one HTRF assay; format: functional, cell-based; procedure, shortened: as §1
[45] = Agonist activity at rat mGlu7 K233S mutant
[46] = target: Metabotropic glutamate receptor 4 (Rattus norvegicus, UniProt P31423, R258A); assay: Agonist activity at rat mGlu4 R258A mutant
[47] = target: Metabotropic glutamate receptor 4 (Rattus norvegicus, UniProt P31423, R60A); assay: Agonist activity against rat mGlu4 R60A mutant
[48] = target: Metabotropic glutamate receptor 7 (Rattus norvegicus, UniProt P35400, Q258A); assay: Agonist activity at rat mGlu7 Q258A mutant
[49] = Agonist activity at rat mGlu7 N288A mutant
[50] = Agonist activity at rat mGlu7 D314A mutant
[51] = Agonist activity at rat mGlu7 N74K/loop 4 region
[52] = target: Metabotropic glutamate receptor 4 (Rattus norvegicus, UniProt P31423, K74A); assay: Agonist activity against rat mGlu4 K74A mutant
[53] = Agonist activity at rat mGlu7 S229A mutant

T1 sequence (P35400 whole entry): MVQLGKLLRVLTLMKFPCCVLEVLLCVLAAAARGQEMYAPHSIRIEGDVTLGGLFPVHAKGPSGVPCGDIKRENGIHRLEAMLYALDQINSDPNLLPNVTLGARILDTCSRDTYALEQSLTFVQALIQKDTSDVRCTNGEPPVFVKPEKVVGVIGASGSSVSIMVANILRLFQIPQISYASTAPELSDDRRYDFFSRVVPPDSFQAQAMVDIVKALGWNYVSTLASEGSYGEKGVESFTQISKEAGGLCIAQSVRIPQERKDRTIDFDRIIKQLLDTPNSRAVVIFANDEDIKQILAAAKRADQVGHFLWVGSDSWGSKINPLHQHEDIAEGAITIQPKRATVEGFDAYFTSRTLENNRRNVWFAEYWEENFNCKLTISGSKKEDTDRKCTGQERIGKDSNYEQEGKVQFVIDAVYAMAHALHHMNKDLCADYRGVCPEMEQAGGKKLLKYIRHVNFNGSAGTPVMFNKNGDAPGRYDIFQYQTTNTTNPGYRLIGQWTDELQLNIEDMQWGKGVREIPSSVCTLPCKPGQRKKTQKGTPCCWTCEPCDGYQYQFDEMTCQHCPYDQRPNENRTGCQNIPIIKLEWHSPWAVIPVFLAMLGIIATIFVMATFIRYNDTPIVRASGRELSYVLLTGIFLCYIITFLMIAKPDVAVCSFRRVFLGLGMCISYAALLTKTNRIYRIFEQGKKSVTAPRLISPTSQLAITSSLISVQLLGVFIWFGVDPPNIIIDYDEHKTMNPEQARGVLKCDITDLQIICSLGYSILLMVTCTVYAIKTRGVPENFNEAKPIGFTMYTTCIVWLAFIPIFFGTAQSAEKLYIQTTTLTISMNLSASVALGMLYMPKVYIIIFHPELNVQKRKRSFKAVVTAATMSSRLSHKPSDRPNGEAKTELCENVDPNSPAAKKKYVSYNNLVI
Metabotropic glutamate receptor 7 (Rattus norvegicus), sequence (P35400 whole entry): as above
Metabotropic glutamate receptor 7 (Rattus norvegicus, UniProt P35400, N74A), sequence (P35400 35-915 N74A limits assumed): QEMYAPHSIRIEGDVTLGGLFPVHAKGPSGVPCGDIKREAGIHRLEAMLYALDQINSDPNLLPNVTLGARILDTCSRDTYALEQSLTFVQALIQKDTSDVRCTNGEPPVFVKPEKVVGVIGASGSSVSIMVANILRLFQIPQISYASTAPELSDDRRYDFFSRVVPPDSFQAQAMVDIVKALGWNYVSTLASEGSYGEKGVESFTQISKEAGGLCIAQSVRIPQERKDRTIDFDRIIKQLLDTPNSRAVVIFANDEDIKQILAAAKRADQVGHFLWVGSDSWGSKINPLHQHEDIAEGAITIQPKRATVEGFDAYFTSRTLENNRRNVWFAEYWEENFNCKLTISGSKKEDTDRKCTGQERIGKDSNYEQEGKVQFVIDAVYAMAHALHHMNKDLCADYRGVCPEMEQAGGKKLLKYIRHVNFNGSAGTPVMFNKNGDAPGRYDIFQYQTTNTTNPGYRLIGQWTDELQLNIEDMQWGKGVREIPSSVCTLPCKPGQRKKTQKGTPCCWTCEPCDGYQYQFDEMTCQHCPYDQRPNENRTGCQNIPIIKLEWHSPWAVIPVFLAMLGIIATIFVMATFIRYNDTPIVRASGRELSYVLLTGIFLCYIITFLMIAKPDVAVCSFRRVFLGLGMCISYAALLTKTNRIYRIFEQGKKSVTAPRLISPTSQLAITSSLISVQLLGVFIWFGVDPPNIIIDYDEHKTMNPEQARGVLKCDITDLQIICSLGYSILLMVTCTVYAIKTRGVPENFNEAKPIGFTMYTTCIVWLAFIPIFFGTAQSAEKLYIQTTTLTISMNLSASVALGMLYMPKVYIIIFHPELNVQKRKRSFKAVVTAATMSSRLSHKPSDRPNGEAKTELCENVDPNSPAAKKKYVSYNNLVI
Metabotropic glutamate receptor 4 (Rattus norvegicus, UniProt P31423, K74A), sequence (P31423 33-912 K74A limits assumed): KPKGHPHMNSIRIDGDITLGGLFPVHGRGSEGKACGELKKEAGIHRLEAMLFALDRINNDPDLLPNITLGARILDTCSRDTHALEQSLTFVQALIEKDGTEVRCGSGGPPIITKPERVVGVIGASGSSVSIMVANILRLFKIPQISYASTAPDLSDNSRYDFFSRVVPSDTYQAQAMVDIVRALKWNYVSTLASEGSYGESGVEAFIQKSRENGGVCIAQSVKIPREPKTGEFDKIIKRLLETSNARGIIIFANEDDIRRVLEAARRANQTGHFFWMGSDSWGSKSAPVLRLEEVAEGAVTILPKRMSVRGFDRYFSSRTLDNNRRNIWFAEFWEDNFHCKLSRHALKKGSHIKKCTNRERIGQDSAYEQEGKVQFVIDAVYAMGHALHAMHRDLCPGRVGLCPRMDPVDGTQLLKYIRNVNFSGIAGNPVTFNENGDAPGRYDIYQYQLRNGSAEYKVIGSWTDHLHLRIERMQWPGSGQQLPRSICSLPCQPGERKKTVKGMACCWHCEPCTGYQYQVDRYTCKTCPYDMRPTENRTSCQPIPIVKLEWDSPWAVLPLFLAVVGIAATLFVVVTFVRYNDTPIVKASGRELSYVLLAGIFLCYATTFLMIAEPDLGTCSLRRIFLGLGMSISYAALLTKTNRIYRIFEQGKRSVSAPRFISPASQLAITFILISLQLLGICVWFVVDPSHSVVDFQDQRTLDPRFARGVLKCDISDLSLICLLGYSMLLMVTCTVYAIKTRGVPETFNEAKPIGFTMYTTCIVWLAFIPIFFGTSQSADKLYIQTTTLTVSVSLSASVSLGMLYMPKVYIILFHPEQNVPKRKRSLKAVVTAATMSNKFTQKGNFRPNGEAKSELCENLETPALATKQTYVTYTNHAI
Metabotropic glutamate receptor 7 (Rattus norvegicus, UniProt P35400, S160A), sequence (P35400 35-915 S160A limits assumed): as the sequence (P35400 35-915 N74A limits assumed) above, with A40N, S126A counted along it

Ratio [1]: 0.9
Ratio [2]: 0.88
pEC50 [3]: 4.99
Ratio [4]: 0.96
Ratio [5]: 0.83
EC50 [6]: 10.9 µM
pEC50 [6]: 4.99
Ratio [7]: 0.94
Ratio [8]: 0.91
pEC50 [9]: 3.7
Activity [10]: Active
Ratio [11]: 0.88
Ratio [12]: 1.02
Ratio [13]: 1
Ratio [14]: 0.78
Ratio [15]: 0.83
pEC50 [17]: 3.56
EC50 [18]: 25 µM
pEC50 [18]: 4.6
IC50 [19]: 4.33 µM
EC50 [20]: 49.5 µM
pEC50 [20]: 4.32
pEC50 [21]: 3.58
IC50 [22]: 0.08 µM
pEC50 [23]: 4.25
Ratio [24]: 0.93
Emax [25]: 96.4%
Ratio [26]: 0.96
SMILES: O=c1c(Oc2ccc(I)cc2)coc2cc(O)ccc12
Ratio [16]: 0.82

SMILES: N[C@](CC1c2ccccc2Oc2ccccc21)(C(=O)O)[C@H]1C[C@@H]1C(=O)O
IC50 [27]: 0.19 µM

EC50 [28]: > 300 µM
EC50 [29]: 3.68 µM
EC50 [30]: 2.18 µM
EC50 [31]: > 300 µM
EC50 [32]: 18.5 µM
EC50 [33]: 155 µM
pEC50 [33]: 3.83
EC50 [34]: 18.3 µM
pEC50 [34]: 4.74
EC50 [35]: 7 µM
EC50 [36]: 13.9 µM
EC50 [37]: 87.7 µM
pEC50 [37]: 4.06
EC50 [38]: 26.2 µM
EC50 [39]: 21.2 µM
EC50 [40]: 32 µM
EC50 [41]: 47 µM
EC50 [42]: 0.833 µM
EC50 [43]: 178 µM
EC50 [44]: 19.5 µM
EC50 [45]: 40.9 µM
pEC50 [45]: 4.39
EC50 [46]: 4.91 µM
EC50 [47]: 9.07 µM
EC50 [48]: 18.2 µM
EC50 [49]: 49.3 µM
EC50 [50]: > 1000 µM
EC50 [51]: 2.56 µM
EC50 [52]: 0.024 µM
EC50 [53]: 14.5 µM
pEC50 [53]: 4.96
SMILES: N[C@@H](CCP(=O)(O)C(O)c1ccc(OCC(=O)O)cc1)C(=O)O (stereo partly specified)
